Source: PubChem BioAssay
HCT116 PTEN-null: growth suppression of PTEN-null HCT116, primary screen, cell-based, CellTiter-Glo; viability, % at 10 µM; 140,000 tested, 1.2% active; HCT116 PTEN-null viability, 60 h; active compounds read low; AID 827, 2007;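 active = viability at or below a set limit, 4 SD under the median of all tested compounds, cut at about 3.7% in these data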;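 note: PTEN knockout HCT116 line with beta catenin targeted HCT116 as companion control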
H69AR growth 86K: proliferation blockers of H69AR lung cancer cells, primary screen, cell-based, human, 86K library | H69AR lung tumor viability, ATP luminescence, 72 h; active compounds read low | viability, % at 10 µM | 85,000 tested, 6% active;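 active = viability at or below 40%; inactive = viability above 40%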;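 note: multidrug resistant small cell line overexpressing MRP-1 efflux transporter; 100% = mean luminescence of untreated control wells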
Calb biofilm kill: clotrimazole potentiators killing Candida biofilms, primary screen, with clotrimazole, Alamar Blue; C. albicans biofilm + clotrimazole; inhibition, % at 6 µM; 85,000 tested, 0.14% active; AID 834, 2007;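 active = inhibition above 20%; inactive = inhibition below 20%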;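 note: preformed 24 hr biofilms exposed to compound for 48 hr; 0% = biofilm without compound and 100% = blank killed by clotrimazole plus chlorhexidine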
HCT116 bCat-KO: primary screen for growth suppressors in beta-catenin knockout HCT116 cells (colon tumor, human). HCT116 beta-catenin knockout viability, CellTiter-Glo, 60 h; active compounds read low. viability, % at 10 µM. 140,000 tested, 1.5% active;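 active = viability at or under a set limit, the compound median less 4 SD, cut at about 6% in these data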;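 note: 0% = Hyamine 1622 control at 20 µM and 100% = untreated cell control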
Fibroblast inh: antiproliferative effect on LL 47 fibroblasts – human, LL 47 cells, CellTiter-Glo luminescence, primary screen; LL 47 human lung fibroblast viability, ATP luminescence; active compounds read low; viability, % at 10 µM; 85,000 tested, 1.1% active; AID 719, 2007;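 active = viability at or below 50% in the single dose screen; inactive = viability above 50%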;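 note: compound exposure lasted 72 h before the ATP readout; 100% = median luminescence of untreated cell-only wells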
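material = human LL 47 lung fibroblast cells | dosing = compounds added from tenfold dosing solution, 0.1% DMSO final | timing = overnight cell rest, 72 h compound treatment at 37 °C | measured by = CellTiter-Glo luminescence measuring cellular ATP | evaluation = % viability versus median cells-only luminescence | control set = cell-only wells, no compound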
HUVEC inhibit: inhibitors of HUVEC proliferation, primary screen, cell-based, 384-well | viability, % at 10 µM (by protocol) | 86,000 tested, 1.1% active | CellTiter-Glo luminescence, 72 h; active compounds read low | AID 648, 2007;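 active = viability at or below 30%; inactive = viability above 30%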;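 note: 100% = median luminescence of DMSO-only cell control wells on each plate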
The depositor's hits bear a star; x = not tested or not shown; ! = not confirmed by another sample. The entries come from a sample that favours hits as a whole.

SMILES	HCT116 PTEN-null	H69AR growth 86K	Calb biofilm kill	HCT116 bCat-KO	Fibroblast inh	HUVEC inhibit
CN1CC(c2ccccc2)C2(SC(=S)N(Cc3ccco3)C2=O)C12C(=O)Nc1ccccc12 (stereo not given)	69.2	1.6*	-1.6	60.5	92.6	49.6
O=c1c2c(nc3c(-c4ccc(Cl)cc4)c[nH]n13)CCCC2	14.3	19.8*	0.5	12.2	60.2	58.4
CCOc1cc(NC(=O)c2ccco2)c(OCC)cc1NC(=O)c1cc(OC)c(OC)c(OC)c1	96.2	65.5	6.7	93.1	96.7	90.3
CCc1nnc(NC(=O)CSc2nc3cccnc3n2C2CCCCC2)s1	76.9	81.7	-5.7	75.2	83.0	72.5
Cc1ccc(-n2ncc3c(NCCCOC(C)C)ncnc32)c(C)c1	69.5	36.9*	9.9	73.5	97.5	96.8
CCOC(=O)CC(NS(=O)(=O)Cc1ccccc1)c1ccc(C)cc1 (stereo not given)	97.8	x	x	93.3	x	x
CC1(C)Cc2c(sc3nc(-c4cccs4)n(N)c(=O)c23)CO1	38.8	35.5*	4.5	37.7	83.0	83.7
COc1ccc(-c2cnc(N)nc2-c2ccc(OC)cc2O)cc1	76.5	49.5	2.4	77.1	102.8	88.8
COc1ccc(CC(C)N2CCN(c3cccc(C(F)(F)F)c3)CC2)cc1OC (stereo not given)	61.9	95.4	6.1	52.8	86.4	78.3
Cc1ccc(Cl)cc1N1CCN(CC(=O)Nc2ccc(CN3CCCCC3)cc2)CC1	53.3	2.9*	4.7	49.7	27.5*	8.2*
Cc1sc2nc(C(C)Nc3ccccc3N3CCOCC3)[nH]c(=O)c2c1C (stereo not given)	75.3	48.9	2.9	87.2	92.9	85.7
CC(=O)C1=C(C)NC(SCC(=O)c2ccccc2)=C(C#N)C1CC(C)C (stereo not given)	85.8	80.6	-3.0	86.1	96.7	106.8
COc1cc(C(=O)N2CCN(c3cc(Cl)ccc3Cl)CC2)cc(OC)c1OC	13.1	33.2*	4.7	10.6	53.2	42.6
CCCCCCNC(=O)CC(c1ccccc1)c1cc(Br)ccc1O (stereo not given)	76.0	47.3	7.5	76.0	93.8	11.4*
CN1CCN(CC#CCn2c3ccccc3c3ccccc32)CC1	72.0	63.3	1.6	86.2	94.9	72.9
COCCCNc1ncnc2sc3c(c12)CCC(C)C3 (stereo not given)	89.5	39.0*	6.5	85.9	89.4	89.4
COc1ccc(Nc2nc3c(c(=O)n(C)c(=O)n3C)n2CCO)cc1	84.1	83.0	6.6	99.8	105.5	93.0
Cn1c(=O)c2nc(NCc3ccccc3)cnc2n(C)c1=O	90.7	97.9	-0.8	103.6	101.8	108.5
Cc1ccccc1/C=c1\s/c(=C\C(=O)C(C)(C)C)[nH]c1=O	28.0	18.7*	10.2	23.9	69.4	52.4
CCNS(=O)(=O)c1ccc(CCC(=O)NCCC2=CCCCC2)cc1	95.7	x	x	96.2	x	x
COc1ccccc1-n1c(C)cc(C=O)c1C	96.1	81.9	7.7	103.1	95.4	97.0
O=C(Cc1sc(-c2ccccc2)nc1-c1ccccc1)Nc1ccc(Cl)cc1	33.3	20.2*	3.0	29.5	67.2	49.9
CC1=NN(C(=O)c2cccc(Cn3nc(C)c([N+](=O)[O-])c3C)c2)C(O)(C(F)(F)F)C1 (stereo not given)	92.6	x	x	91.8	x	x
C=C(C)COc1ccc(-c2[nH]ncc2-c2ccc(OC)c(OC)c2)c(O)c1	12.3	x	6.6	13.0	45.7*	44.6
CCc1ccc(NC(=O)CCn2ccnc2C)cc1	99.7	96.5	-3.8	91.8	92.3	86.8
SMILES	HCT116 PTEN-null	H69AR growth 86K	Calb biofilm kill	HCT116 bCat-KO	Fibroblast inh	HUVEC inhibit
COc1ccc2cc3cc(C(=O)NCCc4ccc(OC)c(OC)c4)oc3nc2c1	49.7	29.0*	10.0	55.5	119.5	25.0*
CN(c1ccccc1)c1nc(N2CCCC2)nc(-n2ccnc2)n1	85.5	39.5*	4.6	74.0	73.2	90.2
N=c1c2c(-c3ccccc3)c(-c3ccccc3)n(Cc3ccco3)c2ncn1CCO	1.7*	17.4*	9.8	1.4*	50.1	42.1
O=C(Nc1ccc(Cl)cc1)NC1CCCC1Cc1ccco1 (stereo not given)	2.9*	84.8	-1.3	9.6	101.5	63.6
O=[N+]([O-])c1ccc(O)c(/C=N/Nc2ccccn2)c1	12.7	x	x	11.7	x	x
COCCOC(=O)C1=C(C)N=C2SCCC(=O)N2C1c1cc(Br)ccc1OC (stereo not given)	x	101.8	x	x	102.0	102.1
